Screening data from PubChem BioAssay.
M4 ag – agonists of human muscarinic M4 receptor (CHRM4) | P08173 | CHO-K1 hM4/Gqi5, Fluo-8 calcium fluorescence; vehicle 0%, full acetylcholine response 100% | activation, % at 3 µM | 360,000 compounds, 0.14% hits | AID 624127;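 active = activation above the run mean over all test wells plus 3 SD, cut at about 32% in these data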;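 also: peak over basal fluorescence ratio per well then scaled between controls; 0% = DMSO wells and 100% = acetylcholine at EC100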
Target sequence (P08173 whole entry, looked up): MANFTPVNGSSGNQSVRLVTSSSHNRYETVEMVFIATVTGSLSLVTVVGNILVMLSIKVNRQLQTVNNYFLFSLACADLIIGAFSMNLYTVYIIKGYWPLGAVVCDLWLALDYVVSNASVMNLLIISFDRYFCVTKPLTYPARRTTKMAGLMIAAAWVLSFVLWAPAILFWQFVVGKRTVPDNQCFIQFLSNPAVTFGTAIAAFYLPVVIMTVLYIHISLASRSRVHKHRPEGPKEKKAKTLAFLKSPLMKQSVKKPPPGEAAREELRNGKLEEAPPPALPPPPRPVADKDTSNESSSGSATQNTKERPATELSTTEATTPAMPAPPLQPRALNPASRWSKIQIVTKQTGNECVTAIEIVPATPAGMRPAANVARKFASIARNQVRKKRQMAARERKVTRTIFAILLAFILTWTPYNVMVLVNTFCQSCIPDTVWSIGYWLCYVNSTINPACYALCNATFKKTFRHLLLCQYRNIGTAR
CHRM4 antagonist – CHRM4 antagonism in calcium assay; inhibition, % at 3 µM; CHO-hM4 cells, ACh EC80, Fluo-8 calcium fluorescence; 360,000 compounds, 0.73% hits;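 active = inhibition above its plate's cutoff, the mean inhibition of sample wells plus 3 SD, cut at about 27% in these data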;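 also: 0% = acetylcholine EC80 with DMSO and 100% = DMSO without agonist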
M5 antag – CHRM5 antagonism in calcium assay; P08912; CHO-hM5 cells, Fluo-8 calcium fluorescence, ACh EC80; inhibition, % at 3 µM; 360,000 compounds, 0.59% hits; AID 624040;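 active = inhibition above a per-plate cutoff, the mean of that plate's test compounds plus 3 SD, cut at about 27% in these data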;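 also: 0% = acetylcholine EC80 with DMSO and 100% = DMSO without agonist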
M5 PAM – potentiates acetylcholine response at human M5 receptor; P08912; CHO-K1 hM5, Fluo-8 calcium, ACh EC20 PAM; 0% = ACh EC20, 100% = ACh EC100; activation, % at 3 µM; 360,000 compounds, 0.3% hits;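 active = activation above the run cutoff, the mean activation of all test compounds plus 3 SD, cut at about 18% in these data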
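Measured by: Fluo-8 calcium fluorescence; material: human M5 receptor in CHO-K1 cells; schedule: Post-acetylcholine fluorescence recording 140 s; benchmarks: low control EC20 acetylcholine (0%), high control EC100 acetylcholine (100%); read-out: Max/basal fluorescence ratio as % of EC20–EC100 ACh window; compound: single dose, 3 µM nominal final test concentration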
CHRM4 PAM – potentiates acetylcholine response at human M4 receptor; P08173; CHO-K1 hM4/Gqi5, Fluo-8 calcium fluorescence, ACh EC20; 0% = ACh EC20, 100% = maximal ACh; activation, % at 3 µM; 360,000 compounds, 0.4% hits; AID 624126;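 active = activation above its plate's cutoff, the mean activation of sample wells plus 3 SD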
M5 ag – agonists of human muscarinic M5 receptor (CHRM5); CHO-K1 hM5 cells, Fluo-8 calcium fluorescence; 0% DMSO wells, 100% maximal acetylcholine response; activation, % at 3 µM; 360,000 compounds, 0.19% hits;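 active = activation above the run's mean over test compounds plus 3 SD, cut at about 23% in these data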;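 also: signal is peak over basal fluorescence ratio across the kinetic read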
Numbers without * were called inactive. A selection: hits, their analogues and other compounds. The true share with any hit is near 1.8%.

SMILES	M4 ag	CHRM4 antagonist	M5 antag	M5 PAM	CHRM4 PAM	M5 ag
COc1ccc(CN2CCN(C(=O)CC(C)C)CC2)cc1OC	0.6	-0.1	0.8	1.5	5.5	-1.4
CCOC(=O)C1=C(N)Oc2c(oc(CO)cc2=O)C1c1ccc(Cl)cc1 (centres undefined)	1.1	10.6	-2.0	18.3*	-1.2	2.5
CCCCC/C=C/C1=CC(=O)C[C@H](c2ccc(OC)c(OC)c2)C1	0.6	9.5	-2.1	4.7	-2.5	-0.2
COc1cccc(C(=O)NC(=S)Nc2ccc(N3CCCC3)cc2)c1	0.1	-14.6	6.9	-1.9	-10.4	-5.5
O=C(Nc1cccc(S(=O)(=O)N2CCCC2)c1)[C@H]1C[C@H](O)[C@@H](CO)O1	1.9	1.7	1.3	-2.1	-2.2	1.3
c1ccc(CCNc2ccnc3cc4ccccc4cc23)cc1	10.2	21.5	36.3*	-33.4	-16.4	-4.7
CCOC(=O)C(C(=O)OCC)c1cc(Br)c2noc3c2c1C(=O)c1ccccc1-3	8.1	54.4*	33.5*	2.9	-5.8	6.2
CCOC(=O)c1c(NC(=O)COC(=O)Cn2cnc3c2c(=O)n(C)c(=O)n3C)sc(C)c1CC	2.8	-4.6	6.2	-8.9	23.8*	1.0
CCCn1c(SCC(=O)Nc2cccc(F)c2)nc(O)cc1=O	41.1*	26.8*	34.1*	-4.7	-11.2	4.8
CCN(CCCc1ccccc1)CCCc1ccccc1	1.5	89.4*	35.1*	-18.3	-17.7	-0.9
Cc1cc(C)n2ncc(C(=O)NCc3ccccc3)c2n1	1.0	-4.6	19.6	31.2*	3.9	0.1
OCCC1CN(Cc2c(F)cccc2Cl)CCN1C1CCCC1 (centres undefined)	0.9	26.4*	9.1	3.1	-21.1	-15.0
O=C(CC1NCCNC1=O)NC1Cc2ccccc2C1 (centres undefined)	-0.1	4.3	9.1	-8.0	0.5	-3.4
Cc1c([N+](=O)[O-])cc(C(=O)Nc2ccc(NC(=O)c3ccco3)cc2)cc1[N+](=O)[O-]	2.6	-6.9	1.5	-1.4	2.4	-3.3
c1ccc2c(c1)CCCc1cc(NCCN3CCOCC3)nnc1-2	1.5	33.6*	0.6	-3.5	-7.4	-1.1
Cc1nn(CC(=O)NCCCN2CCC(Cc3ccccc3)CC2)c(=O)c2cc(-c3ccccc3)nn12	10.3	17.1	7.4	-5.4	-13.6	-5.6
COC(=O)c1cc(Br)c(=O)n(-c2nccs2)c1	0.8	-14.6	-12.0	5.0	28.1*	-1.5
C[C@H](NC(=O)Nc1ccccc1F)C(=O)O	1.3	-0.1	-0.2	-2.5	13.2	2.0
C/C(=N\NC(=O)COc1ccc(C)cc1C(C)C)c1ccc(-n2ccnc2)cc1	1.0	47.9*	3.5	0.9	-4.8	-0.9
Cc1ccc(C)c(N2CCN(C(=O)c3cn(C)c4ccc(S(=O)(=O)N(C)C)cc4c3=O)CC2)c1	0.7	95.1*	13.4	-19.3	-14.7	-3.2
COc1ccc(CN(C)C(=O)c2cccc(S(=O)(=O)N3CCCc4ccccc43)c2)c(OC)c1OC	14.2	10.7	19.2	-23.3	-7.9	-1.0
COc1cc(C(=O)O)c2c(c1C)OC(=O)c1c(C)cc(O)c(C=O)c1O2	-0.1	4.0	7.5	-4.7	-0.8	1.2
COCCN(C(=O)COC(=O)c1ccccc1Oc1ccccc1)c1c(N)n(Cc2ccccc2)c(=O)[nH]c1=O	0.8	2.0	-9.1	4.3	6.4	-6.0
CC(=O)Nc1ccc(OCC(=O)c2cc(C)ccc2C)cc1	0.1	1.8	-0.8	5.1	19.1*	1.8
CCOc1ccc(Cl)cc1-c1cc(C(=O)Nc2ccc(Br)cc2)[nH]n1	-0.4	-0.7	14.4	-3.0	-0.7	-0.2
O=C(NC1CC2CCCC(C1)N2C(=O)NCc1ccccc1)C1CC1 (centres undefined)	0.2	32.2*	-1.3	2.6	-8.6	-5.4
CCOCC(=O)Nc1ccccc1C(=O)O	5.5	-11.3	-4.0	5.7	26.2*	-0.5
O=C(C(=Cc1ccccc1)CN1CCCCC1)c1ccccc1	0.2	29.4*	17.0	-36.3	-9.4	-11.6
O=C(CSc1nc(C(F)(F)F)cc(=O)[nH]1)Nc1cccc2ccccc12	0.0	-8.5	-18.5	16.8	22.5*	-2.3
